Calls of active or inactive are those of the source. The calls are words filed in the database; no cut-off is given here.

These results are taken from ChEMBL document CHEMBL1157932, “Prenylated pterocarpans as bacterial neuraminidase inhibitors” (Bioorg Med Chem, 2010).

Experiment [1] deals with Sialidase (Vibrio cholerae serotype O1 (strain ATCC 39315 / El Tor Inaba N16961)) (UniProt P0C6E9). As to the kind of experiment: (§1) Inhibition of Vibrio cholerae neuraminidase assessed as inhibition of 4-MU-NANA hydrolysis after 30 mins by spectrofluorimetry. The method, boiled down: (§2)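 V. cholerae enzyme (8.3 U) with compound in 50 mM MES, 6 mM CaCl2, pH 5.6, pre-incubated 30 min at 37 °C with shaking. 4-MU-NANA added at 25 µM final, 30 min at 37 °C, then quenched with 0.25 M glycine pH 10.0. Read at ex 360/em 440 nm, blank-corrected, expressed as % of no-inhibitor control, at least triplicate.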

In experiment [2] the target is Sialidase (Vibrio cholerae serotype O1 (strain ATCC 39315 / El Tor Inaba N16961), UniProt P0C6E9). The experiment is described as §1. The method, boiled down: as §2
In experiment [3] the target is T1, Sialidase (Clostridium perfringens) (UniProt P10481).
T1 sequence (whole entry): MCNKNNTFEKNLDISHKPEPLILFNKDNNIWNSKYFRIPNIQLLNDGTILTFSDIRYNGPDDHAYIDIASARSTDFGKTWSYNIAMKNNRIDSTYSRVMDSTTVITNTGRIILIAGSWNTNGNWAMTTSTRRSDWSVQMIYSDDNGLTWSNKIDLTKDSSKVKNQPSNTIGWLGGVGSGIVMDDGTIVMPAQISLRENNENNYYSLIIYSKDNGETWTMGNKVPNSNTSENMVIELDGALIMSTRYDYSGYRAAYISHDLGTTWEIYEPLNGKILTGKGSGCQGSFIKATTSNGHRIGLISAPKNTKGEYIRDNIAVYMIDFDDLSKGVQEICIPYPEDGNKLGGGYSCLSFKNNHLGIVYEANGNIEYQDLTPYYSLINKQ
As to the kind of experiment: Inhibition of Clostridium perfringens neuraminidase at 10 times IC50 by spectrofluorimetry. The method, boiled down: (§3)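 Reversibility by jump dilution: enzyme pre-incubated 15 min with compound at 100-fold assay enzyme level (0.125 U/mL), then diluted 1/100 into acetate buffer with substrate. Progress curves of fluorescence over 30 min compared with enzyme pre-incubated and diluted without compound.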

In experiment [4] the target is T1, Sialidase (Clostridium perfringens). As to the kind of experiment: Noncompetitive inhibition of Clostridium perfringens neuraminidase by Lineweaver-Burke plot analysis.
The target is the same in experiment [5]. Put plainly: Noncompetitive inhibition of Clostridium perfringens neuraminidase by Dixon plot analysis. The method, boiled down:
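Dixon plots of 1/v against [I] at each substrate concentration, rates from unquenched fluorometric 4-MU-NANA hydrolysis (ex 360/em 440 nm); Ki read from the x-axis value where lines intersect.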

The target is the same in experiment [6]. Put plainly: Reversible inhibition of Clostridium perfringens neuraminidase at 10 times IC50 pre-incubated for 15 mins by spectrofluorimetry. The method, boiled down: as §3
Experiment [7] shares this target. Put plainly: Inhibition of Clostridium perfringens neuraminidase at 0.1 times IC50 by spectrofluorimetry. The method, boiled down: as §3
Experiment [8] deals with T2, Sialidase (Clostridium perfringens, UniProt P10481).
T2 sequence (P10481 whole entry): T1 sequence (whole entry)
As to the kind of experiment: (§4) Inhibition of Clostridium perfringens neuraminidase assessed as inhibition of 4-MU-NANA hydrolysis after 10 mins by spectrofluorimetry. The method, boiled down:
(§5)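 Enzyme at 0.05 U/mL in 0.04 M sodium acetate pH 5.0 with compound (DMSO stock diluted in buffer) and 4-MU-NANA (1 mM stock); 10 min at 37 °C. Stopped with 0.1 M glycine–NaOH pH 10.4; 4-methylumbelliferone read at ex 360/em 440 nm. IC50 from regression, mean ± SD of three replicates.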

In experiment [9] the target is T1, Sialidase (Clostridium perfringens). Described as §4. The method, boiled down:
as §5

The target in experiment [10] is T2, Sialidase. Put plainly: Noncompetitive inhibition of Clostridium perfringens neuraminidase. The method, boiled down: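 Kinetics run in acetate-buffer 4-MU-NANA fluorometric assay without stop solution, product read immediately at ex 360/em 440 nm across substrate and inhibitor concentrations. Mode assigned from Lineweaver–Burk and Dixon plots; Ki from x-axis intersection of lines.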

Experiment [11] deals with T1, Sialidase (Clostridium perfringens). As to the kind of experiment: Reversible inhibition of Clostridium perfringens neuraminidase at 0.1 times IC50 pre-incubated for 15 mins by spectrofluorimetry. The method, boiled down: as §3

Chain of Sialidase (Vibrio cholerae serotype O1 (strain ATCC 39315 / El Tor Inaba N16961)) (P0C6E9 whole entry, one chain of several): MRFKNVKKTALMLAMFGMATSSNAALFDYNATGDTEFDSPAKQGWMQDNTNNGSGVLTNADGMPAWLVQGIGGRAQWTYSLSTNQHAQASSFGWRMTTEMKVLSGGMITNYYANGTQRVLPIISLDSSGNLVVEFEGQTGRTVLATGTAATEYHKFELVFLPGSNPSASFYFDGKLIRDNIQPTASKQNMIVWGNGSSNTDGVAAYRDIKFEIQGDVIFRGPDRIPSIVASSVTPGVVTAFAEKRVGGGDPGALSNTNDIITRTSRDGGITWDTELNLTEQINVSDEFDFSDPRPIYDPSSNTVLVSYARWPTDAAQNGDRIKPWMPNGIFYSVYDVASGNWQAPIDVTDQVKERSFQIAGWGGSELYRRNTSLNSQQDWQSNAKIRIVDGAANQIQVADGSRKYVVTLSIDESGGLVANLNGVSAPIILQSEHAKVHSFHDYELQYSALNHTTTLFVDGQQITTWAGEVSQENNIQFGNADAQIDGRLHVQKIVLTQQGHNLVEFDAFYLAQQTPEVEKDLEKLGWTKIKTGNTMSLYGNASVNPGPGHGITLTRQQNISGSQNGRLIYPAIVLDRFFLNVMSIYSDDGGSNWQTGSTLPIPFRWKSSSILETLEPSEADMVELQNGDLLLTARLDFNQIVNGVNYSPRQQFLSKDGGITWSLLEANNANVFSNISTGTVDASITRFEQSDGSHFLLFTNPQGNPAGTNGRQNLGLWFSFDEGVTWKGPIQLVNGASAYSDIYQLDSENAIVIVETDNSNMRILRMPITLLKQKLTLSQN
Chain of Sialidase (Vibrio cholerae serotype O1 (strain ATCC 39315 / El Tor Inaba N16961), UniProt P0C6E9) (P0C6E9 whole entry, one chain of several): as above

Regarding `Oc1ccc2c(c1)O[C@H]1c3ccc(O)cc3OC[C@@H]21`, the Activity result in experiment [1] and in experiment [9] was “Dose-dependent effect” throughout. Moreover, the IC50 (in general, the concentration at which inhibition is half-maximal) in experiment [2] came out at 29.5 µM; in experiment [8] it was 6.39 µM. The figures for the inhibition in [3] and in experiment [7] were 91% and 9%, respectively. Moreover, the inhibition result in experiment [4], in experiment [5], in experiment [6] and in experiment [11] was “Active” in each case. In addition, in experiment [10], the Ki (usually the dissociation constant of the complex between target and ligand, obtained from inhibition or displacement) came to 3.83 µM.

Take `CC1(C)Oc2ccc3c(c2CC1O)O[C@@H]1c2ccc(O)cc2OC[C@H]31` (stereo partly drawn) [ERYTHRIBYSSIN M]: the Activity result in experiment [1] and in experiment [9] was “Dose-dependent effect” throughout. The IC50 in [2] is 77.7 µM; in [8], 205 µM. Moreover, the inhibition (in general, the relative decrease from the control value, in per cent) in experiment [3] came out at 91%; in experiment [7], 9%. In addition, the inhibition entry in experiment [6] and in [11] was “Active” in each case.

Regarding `CC(C)=CCc1cc2c(cc1O)OC[C@@]1(O)c3ccc4c(c3O[C@@H]21)C=CC(C)(C)O4` [ERYSUBIN E], the Activity result in experiment [1] and in [9] was “Dose-dependent effect” each time. Besides, the results for the IC50 in [2] and in experiment [8] were 19.5 µM and 1.3 µM, respectively. The inhibition in experiment [3] came to 91%; in experiment [7] it was 9%. In addition, the inhibition result in [4], in experiment [5], in [6] and in [11] was “Active” in each case. Affinity in experiment [10] was put at a Ki of 0.24 µM.

Turning to `CC(C)=CCc1cc2c(cc1O)O[C@H]1c3ccc(O)cc3OC[C@@H]21` [SOPHORAPTEROCARPAN A], the half-inhibitory concentration (IC50) in experiment [2] was found to be 11.6 µM; in [8] it was 2.01 µM. Further, the inhibition in experiment [3] amounted to 91%; in [7], 9%. Also, the inhibition result in [4], in experiment [5], in experiment [6] and in experiment [11] was “Active” throughout. The Activity result in experiment [9] is “Dose-dependent effect”. Besides, the affinity in [10] corresponds to a Ki of 1.78 µM.

Turning to `COc1ccc2c(c1CC=C(C)C)O[C@H]1c3cc(CC=C(C)C)c(O)cc3OC[C@@]21O` [ERYSTAGALLIN A], the Activity entry in [1] and in [9] was “Dose-dependent effect” in each case. Further, the IC50 in experiment [2] worked out at 27.7 µM; in [8], 2.04 µM. In addition, the inhibition stood at 91% in experiment [3] and 9% in experiment [7]. For the same molecule, the inhibition result in experiment [4], in experiment [5], in [6] and in experiment [11] was “Active” each time. This molecule registered an inhibition constant Ki in experiment [10] of 1.8 µM.

Take `CC1(C)Oc2ccc3c(c2CC1O)O[C@H]1c2ccc(O)cc2OC[C@@H]31` (stereo partly drawn) [ERYTHRIBYSSIN D]: the Activity result in [1] and in experiment [9] was “Dose-dependent effect” in each case. For the same molecule, the half-maximal inhibitory concentration (IC50) is 46.2 µM in [2] and 77.1 µM in [8]. Also, the inhibition in [3] was 91%; in [7], 9%. Further, the inhibition result in experiment [6] and in [11] was “Active” each time.

`CC(C)=CCc1c(O)ccc2c1O[C@H]1c3cc4c(cc3OC[C@@H]21)OC(C)(C)C(O)C4` (stereo partly drawn) [ERYTHRIBYSSIN L]: the results for the IC50 in [2] and in [8] were 27.1 µM and 2.79 µM, respectively. Moreover, the inhibition in [3] is 91%; in experiment [7], 9%. Also, the inhibition result in experiment [4], in [5], in experiment [6] and in experiment [11] was “Active” throughout. Also, in experiment [9], the Activity result was “Dose-dependent effect”. The same molecule returned an inhibitory constant (Ki) in experiment [10] of 4.13 µM.

With `COc1ccc2c3c(oc2c1CC=C(C)C)-c1ccc(O)cc1OC3` [ERYVARIN D], the Activity entry in experiment [1] was “Dose-dependent effect”. Besides, the IC50 in [2] turned out to be 3.3 µM; in experiment [8] it was 2.09 µM. The same molecule yielded a Ki in experiment [10] of 2.55 µM.
